Assay outcomes: PubChem, Johns Hopkins Ion Channel Center
RGS4 pot: RGS4 potentiators or activators, primary screen, cell-based, HEK293 M3R inducible RGS4, calcium flux. carbachol calcium flux Fluo4; active compounds read low. B-score at 10 µM. actives 0.92% (n = 310,000);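 active = B-score of the integrated calcium signal more than 4 SD below the library mean, with starting fluorescence not abnormally high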;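 also: negative B-score means reduced calcium response which marks RGS4 activation or potentiation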
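Material: Inducible-RGS4 HEK293 cells carrying M3 receptor; also added: carbachol at ECmax as muscarinic agonist stimulus; incubation: compound preincubation 20 min at room temperature before agonist; signal: Fluo4-AM (2 µM) calcium-flux fluorescence, kinetic read; measure: integrated calcium ratio converted to B score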
MrgX1 agonist: agonists of human MrgX1 receptor, primary screen, HEK293 cells, Fluo-4 calcium flux; Mas-related G-protein coupled receptor member X1 (Homo sapiens), Q96LB2; Fluo-4 calcium fluorescence, agonist mode; active compounds read high; actives 0.44% (n = 310,000); B-score at 10 µM; AID 588627, 2011;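 active = calcium response B-score plate-corrected fluorescence ratio at least 3 library SD, with starting fluorescence B-score inside 5 SD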
Target sequence (Q96LB2 whole entry, looked up): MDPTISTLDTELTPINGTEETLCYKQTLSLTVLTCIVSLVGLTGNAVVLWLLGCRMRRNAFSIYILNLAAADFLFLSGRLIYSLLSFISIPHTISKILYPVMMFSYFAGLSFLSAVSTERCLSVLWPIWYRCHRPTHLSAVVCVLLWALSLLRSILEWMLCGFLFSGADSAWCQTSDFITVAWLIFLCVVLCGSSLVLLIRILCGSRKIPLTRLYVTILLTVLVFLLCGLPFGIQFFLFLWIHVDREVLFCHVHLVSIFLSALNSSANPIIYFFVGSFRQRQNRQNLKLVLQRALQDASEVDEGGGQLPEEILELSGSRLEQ
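Test system: HEK293 cells stably expressing human MrgX1 receptor; Input: fifteen thousand cells per well; Dosing: compound delivered in addition one of three; Schedule: overnight seeding, then 1 h dark dye loading; Technique: Fluo-4 NW calcium fluorescence; Measure: B-scored fluorescence response ratio; Controls: positive and negative controls per plate.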
MrgX1 antag: antagonists of human MrgX1 receptor, primary screen, HEK293 cells, Fluo-4 calcium flux. Mas-related G-protein coupled receptor member X1 (Homo sapiens), Q96LB2. BAM8-22 antagonism; active compounds read low. B-score at 10 µM. actives 1.3% (n = 310,000). AID 588676, 2011;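 active = calcium-response B-score plate-corrected more than 3 library SD below zero, starting fluorescence within 5 deviations, no agonist response on first addition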;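 also: peak minus trough fluorescence over baseline after final BAM8-22 challenge near maximal dose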
MrgX1 PAM: positive allosteric modulators of MrgX1, primary screen, HEK293 cells, Fluo-4 calcium flux; AID 588675, 2011; B-score at 10 µM; actives 0.63% (n = 310,000); FDSS; active compounds read high; Mas-related G-protein coupled receptor member X1 (Homo sapiens), Q96LB2;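 active = plate-corrected calcium response at least 3 library SD above typical, normal starting fluorescence, not activating the receptor alone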;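 also: compound read alongside a low EC10 to EC30 dose of BAM8-22 agonist; peak minus trough fluorescence over baseline measured at the second addition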
RGS4 block: RGS4 inhibitors, primary screen, cell-based, HEK293 M3R inducible RGS4, calcium flux; Fluo-4 calcium flux; active compounds read high; triggered by carbachol at its EC20; actives 0.45% (n = 310,000); AID 463165, 2010; B-score at 10 µM; Regulator of G-protein signaling 4 (Homo sapiens), P49798;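 active = B-score, a plate-corrected calcium signal, over three deviations above library mean, with baseline fluorescence within five deviations of library mean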;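 also: RGS4 expression induced by doxycycline in cells with stable M3 receptor; B-score is computed from the integrated fluorescence ratio over baseline after carbachol; higher B-score means a larger calcium signal and so more RGS4 inhibition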
Target sequence (P49798 whole entry, looked up): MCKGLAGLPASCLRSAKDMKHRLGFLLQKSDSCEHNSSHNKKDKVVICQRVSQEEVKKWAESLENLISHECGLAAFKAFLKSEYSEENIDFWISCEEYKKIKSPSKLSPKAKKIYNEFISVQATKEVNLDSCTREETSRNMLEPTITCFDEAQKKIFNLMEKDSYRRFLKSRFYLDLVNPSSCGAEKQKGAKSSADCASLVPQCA
* hit, by the source's call. This is a sample that favours compounds with a hit; in the whole collection about 3.5% have one here.

Results for Cc1ccc2nc(-c3ccccc3)cc(C(=O)NCC(c3ccco3)N(C)C)c2c1 (stereo not given) ?
RGS4 pot: inactive; MrgX1 agonist: inactive; MrgX1 antag: inactive; MrgX1 PAM: inactive; RGS4 block: inactive

Results for Cc1ccc(C(=O)/C=C/c2ccccc2)o1 ?
RGS4 pot: inactive; MrgX1 agonist: 28*; MrgX1 antag: inactive; MrgX1 PAM: inactive; RGS4 block: inactive

What do the screens show for `COc1cc(C2Oc3cc(C4Oc5cc(O)cc(O)c5C(=O)C4O)ccc3OC2CO)ccc1O` (stereo not given)?
RGS4 pot: inactive; MrgX1 agonist: inactive; MrgX1 antag: inactive; MrgX1 PAM: 8.8*; RGS4 block: inactive

What do the screens show for `O=C(COC(=O)C12CC3CC(CC(O)(C3)C1)C2)Nc1ccccc1OC(F)F`?
RGS4 pot: inactive; MrgX1 agonist: inactive; MrgX1 antag: inactive; MrgX1 PAM: inactive; RGS4 block: inactive

Results for C/C(=N/OC(=O)c1c(-c2ccccc2Cl)noc1C)c1cnccn1 ?
RGS4 pot: -9.8*; MrgX1 agonist: inactive; MrgX1 antag: inactive; MrgX1 PAM: inactive; RGS4 block: inactive

How did OCCC#Cc1ccc(CN2CCN(C3CCCCC3)C(CCO)C2)cc1 (stereo not given) do in these assays?
RGS4 pot: inactive; MrgX1 agonist: inactive; MrgX1 antag: inactive; MrgX1 PAM: inactive; RGS4 block: inactive

How did CCCS(=O)(=O)c1nnnn1-c1cccc(OC)c1 do in these assays?
RGS4 pot: inactive; MrgX1 agonist: 50*; MrgX1 antag: inactive; MrgX1 PAM: inactive; RGS4 block: inactive

Results for O=C(O)C[C@H](O)C[C@H](O)/C=C/c1c(C2CC2)nc2ccccc2c1-c1ccc(F)cc1 ?
RGS4 pot: -7*; RGS4 block: inactive

What do the screens show for `COc1cccc(C(=O)C2CCCN(CC3=Cc4cc(OC)ccc4OC3)C2)c1` (stereo not given)?
RGS4 pot: -7*; MrgX1 agonist: inactive; MrgX1 antag: inactive; MrgX1 PAM: inactive; RGS4 block: inactive

What do the screens show for `COc1cc(/C=N/N=C(N)N)ccc1OCc1ccc(Cl)cc1`?
RGS4 pot: inactive; MrgX1 agonist: 30*; MrgX1 antag: inactive; MrgX1 PAM: inactive; RGS4 block: inactive

Results for O=c1c2c([N+](=O)[O-])cc([N+](=O)[O-])cc2sn1-c1ccc(Br)cc1 ?
MrgX1 agonist: inactive; MrgX1 antag: inactive; MrgX1 PAM: inactive

Results for CNc1c(NS(=O)(=O)c2ccc3c(c2)CCCC3)c(=O)oc2ccccc12 ?
RGS4 pot: inactive; MrgX1 agonist: inactive; MrgX1 antag: inactive; MrgX1 PAM: inactive; RGS4 block: inactive

Results for COc1ccc(NC(=O)OCCN2CCN(Cc3ccccc3)CCC2=O)cc1 ?
RGS4 pot: inactive; MrgX1 agonist: inactive; MrgX1 antag: inactive; MrgX1 PAM: inactive; RGS4 block: inactive

How did COC(=O)C1=C(C)N(C)C(=O)NC1c1cccc2ccccc12 (stereo not given) do in these assays?
RGS4 pot: inactive; MrgX1 agonist: inactive; MrgX1 antag: inactive; MrgX1 PAM: inactive; RGS4 block: inactive

Results for O=C(Nc1cnn(C23CC4CC(CC(C4)C2)C3)c1)c1cnn2c(C(F)(F)F)cc(-c3ccco3)nc12 ?
RGS4 pot: -8.5*; MrgX1 agonist: inactive; MrgX1 antag: inactive; MrgX1 PAM: inactive; RGS4 block: inactive

What do the screens show for `CCC1CN(C(=O)NCc2ccc(C)cc2)c2cc(Cl)ccc2O1` (stereo not given)?
RGS4 pot: inactive; MrgX1 agonist: inactive; MrgX1 antag: inactive; MrgX1 PAM: inactive; RGS4 block: inactive

Results for CC(C)Oc1ccc(C2CC(=O)N(c3cccc(/C=C/C(=O)O)c3)C2=O)cc1 (stereo not given) ?
RGS4 pot: inactive; MrgX1 agonist: inactive; MrgX1 antag: inactive; MrgX1 PAM: inactive; RGS4 block: inactive

How did C=C[C@@]1(C)CC(=O)[C@]2(O)[C@@]3(C)[C@@H](O)CCC(C)(C)[C@@H]3[C@H](O)[C@H](OC(C)=O)[C@@]2(C)O1 do in these assays?
RGS4 pot: inactive; MrgX1 agonist: inactive; MrgX1 antag: inactive; MrgX1 PAM: 10*; RGS4 block: inactive

Results for COc1ccc(/C=C2/SC(=O)N(NS(=O)(=O)c3ccccc3)C2=S)cc1OC ?
RGS4 pot: inactive; MrgX1 agonist: 27*; MrgX1 antag: inactive; MrgX1 PAM: inactive; RGS4 block: inactive

What do the screens show for `CCCCCCCCCCCCOC(=O)C[N+](C)(C)C`?
RGS4 pot: -8.9*; MrgX1 agonist: inactive; MrgX1 antag: inactive; MrgX1 PAM: inactive; RGS4 block: inactive

Results for CCOC(=O)N1CCN(C(=O)CNC(=O)c2ccc(Br)o2)CC1 ?
RGS4 pot: inactive; MrgX1 agonist: inactive; MrgX1 antag: inactive; MrgX1 PAM: inactive; RGS4 block: inactive

Results for Cn1nnnc1Sc1c(Cl)cccc1[N+](=O)[O-] ?
RGS4 pot: inactive; MrgX1 agonist: inactive; MrgX1 antag: -5.6*; MrgX1 PAM: inactive; RGS4 block: inactive

What do the screens show for `O=C(c1ccc([N+](=O)[O-])s1)N1CCCc2ccccc21`?
RGS4 pot: -7.7*; MrgX1 agonist: inactive; MrgX1 antag: inactive; MrgX1 PAM: inactive; RGS4 block: inactive

What do the screens show for `CC(=O)c1ccc(-c2ccc(/C=C(/Sc3n[nH]c(C)n3)C(=O)O)o2)cc1`?
RGS4 pot: inactive; MrgX1 agonist: inactive; MrgX1 antag: -4.8*; MrgX1 PAM: inactive; RGS4 block: inactive

How did O=C(Nc1ccc(OCC(F)(F)C(F)F)c(C(F)(F)F)c1)c1ccc(Cl)cc1 do in these assays?
RGS4 pot: -7.8*; MrgX1 agonist: inactive; MrgX1 antag: inactive; MrgX1 PAM: inactive; RGS4 block: inactive

How did Cc1ccc(S(=O)(=O)NC(=O)c2ccc(-c3ccc(-c4ccccc4)cc3)o2)c(C)c1 do in these assays?
RGS4 pot: -9.1*; MrgX1 agonist: inactive; MrgX1 antag: inactive; MrgX1 PAM: inactive; RGS4 block: inactive

How did CSc1cccc(NC(=O)c2[nH]c(C)c(C(C)=O)c2C)c1 do in these assays?
RGS4 pot: inactive; MrgX1 agonist: inactive; MrgX1 antag: inactive; MrgX1 PAM: inactive; RGS4 block: inactive

Results for COc1ccccc1OCC(=O)OCC(=O)Nc1sccc1C(N)=O ?
RGS4 pot: inactive; MrgX1 agonist: inactive; MrgX1 antag: inactive; MrgX1 PAM: inactive; RGS4 block: inactive

How did CC1CCN(C(=O)CCC(=O)Nc2nnc(C(F)(F)F)s2)CC1 do in these assays?
RGS4 pot: inactive; MrgX1 agonist: inactive; MrgX1 antag: inactive; MrgX1 PAM: inactive; RGS4 block: inactive

What do the screens show for `CCC1S/C(=N/N=C/c2ccco2)N(Cc2ccc(F)cc2)C1=O` (stereo not given)?
RGS4 pot: inactive; MrgX1 agonist: inactive; MrgX1 antag: inactive; MrgX1 PAM: inactive; RGS4 block: inactive
